Assay results from different studies.
Protocols differ between the studies behind these lines.
Target: Cannabinoid receptor 1 (CNR1, Homo sapiens, UniProt P21554)

Compound | effect on | mode | method | cells | concentration | endpoint | value
CC(C)C(NC(=O)c1nn(Cc2ccc(F)cc2)c2ccccc12)C(N)=O (centres unmarked) | calcium signal | agonist | fluorescence | – | – | Emax | 120%
CN(CCN1CCC(OC(=O)Nc2ccccc2-c2ccccc2)CC1)C(=O)c1ccc(CN2CCC(C(N)=O)CC2)cc1 | ligand displacement | – | radioligand | – | 1 µM | inhibition | -3%
COCc1c(-c2cc3cc(C)cc(OC)c3s2)c2c(N)ncnn2c1CN1CCNC(=O)C1 | ligand displacement | – | radioligand | – | 10 µM | inhibition | 26%
N#Cc1c(Oc2cccc(OS(=O)(=O)CCCC(F)(F)F)c2)cccc1C(F)(F)F | calcium signal | agonist | fluorescence | CHO | – | Emax | 39%
COc1ccc(S(=O)(=O)N2CCCCC2)cc1C | ligand displacement | – | radioligand | – | 10 µM | inhibition | < 30%
O=C1N=C(N2CCCCN2)S/C1=C\c1ccc(F)cc1O | ligand displacement | – | radioligand | – | 10 µM | inhibition | < 10%
c1ccc(C(NCCNC(c2ccccc2)c2ccccc2)c2ccccc2)cc1 | cell-free assay | – | – | – | 10 µM | inhibition | 102%
CC(C)N1CCC[C@H]1CNC(=O)c1cn(C2CCCC2)c(=O)c2c1c1ccccc1n2C | ligand displacement | – | radioligand | – | 10 µM | inhibition | 48%
CCOC(=O)C(CC)(CCCSCCOCCOCCNc1ccc([N+](=O)[O-])c2nonc12)NC(=O)c1ccc(C2CC2)c(Cc2ccc(F)cc2)n1 (racemic) | cAMP | agonist | – | – | – | Emax | 126%
Clc1ccc2c(C3CCN(CCc4c[nH]c5ccccc45)CC3)c[nH]c2c1 | ligand displacement | – | radioligand | – | 10 µM | inhibition | -27%
CCN(CC)CCCC[C@H](NC(=O)[C@H](CC(C)C)NC(=O)[C@H](C)NC(=O)[C@H](Cc1ccccc1)NC(=O)c1ccc(C(C)(C)C)cc1)C(=O)N[C@@H](CO)C(=O)OC | ligand displacement | – | radioligand | – | 10 µM | remaining binding | 113%
